The record followed here is the RNAGym collection of RNA variant scans (doi:10.1126/science.aae0568).

This sample holds only a part of the variants without activity. Bounds are passed on as bounds.

First the molecules themselves.
B1: tRNA (parent)
chain: GUUCCGUUGGCGUAAUGGUAACGCGUCUCCCUCCUAAGGAGAAGACUGCGGGUUCGAGUCCCGUACGGAACG

This series covers variants of B1. Nature of the series: yeast fitness relative to wild type (ratio to wild type); higher = fitter; tRNA-Arg(CCU), competitive growth, 37 C, YPD. An outline of the steps:
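Variants of the tRNA-Arg(CCU) gene, chemically synthesised with a 3% per-site mutation rate at 69 sites, were placed at the native genomic locus in Saccharomyces cerevisiae. The pooled strains were competed in YPD at 37°C for 24 hours in six parallel replicates. Gene amplicons from the start population and from each end population were read by 100-nucleotide paired-end sequencing. Darwinian fitness relative to wild type came from changes in genotype frequencies; genotypes needed ≥ 100 starting reads, and estimates < 0.5 were set to 0.5.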
U32C C60A: the yeast fitness stood at 0.645.
To G9C A36C A37G U64C belongs not above 0.5; to C11G C29U U47C C66A, not above 0.5.
The result for C11G G44C A57C C60U reads 0.518; that for G25C U32G G44A C46G, not above 0.5; that for G6C C30A C34A A43C C62U, not above 0.5.
Consider C5U A20U C55G G68A, for which the yeast fitness was not above 0.5.
The result for A20C C22U C34U U35G reads not above 0.5; that for C11G U13G C30U A37G A40U A57U, not above 0.5; that for U19G U53A, 0.506.
To U26A G44C A65G belongs 0.573.
As to C29U C34U A57C G63A A70G, the yeast fitness was not above 0.5.
The result for G25A U35A A36U C61U reads not above 0.5.
Take U2A C5U A15G C34U G41C C55A: the yeast fitness was not above 0.5.
For A21G G25C, the yeast fitness is 1.04.
To C5U A20C A69U belongs 0.771; to C4U C11G C55U G58A, not above 0.5.
The result for G12A A69C reads 0.866.
The result for U19C G25C G51C C60U reads not above 0.5; that for A36G G50C U64C, 1.18; that for A43U U59A C61A, 0.629.
Regarding A36C C55U A65C, the yeast fitness amounted to 0.632.
G12C C24G U53C C60G: the yeast fitness was not above 0.5.
G18A C24U G48C U53G: the yeast fitness is 0.583.
With C46A G68U, the yeast fitness is 0.824.
The result for U7A A45G C61G reads not above 0.5; that for G6A A20C C49G G50C, not above 0.5; that for G9A G25A A40C C46U, 0.727.
To U2G C24G C29G C31G A69C belongs not above 0.5; to U3C A15C G17C C24A C31U U35C G68C, not above 0.5.
U2C C27G C31G A69U: the yeast fitness was not above 0.5.
On to G50C C60A, for which the yeast fitness is not above 0.5.
The result for G12C G25C G39C reads not above 0.5.
Turning to C24G C49U C61A, the yeast fitness was not above 0.5.
Turning to C22U C33G G41C G56C G58A G63C A65U, the yeast fitness was not above 0.5.
To A45U C61G belongs 0.569.
To C4A A14C U19A A69C belongs 0.53; to C11U C24U A45G C46G C55G, not above 0.5; to G12C U19A C27G G44C, not above 0.5.
The result for C22A A42G C49U reads not above 0.5; that for G17A C34U A57U U64C, not above 0.5; that for C27G A42U A43U, 0.594.
In the case of G6A A14G A15G A20C U64A G67A, the yeast fitness is not above 0.5.
For A14U C49U C55U, the yeast fitness was not above 0.5.
The result for C4U G6A G25A U32C reads not above 0.5; that for C4U U26G U59C C62A, 0.679; that for C11G C31G A42U, 0.527.
Turning to U7C G10C C46U, the yeast fitness is 0.523.
The result for A21U A42G C55U reads 0.601.
Regarding G18C A45U G56U U64A A69C, the yeast fitness was found to be 0.786.
To G6A A20C C55A G68A belongs not above 0.5.
The result for C5A G9C A36U G50A reads 0.536; that for A21U C22U G25A C49A, not above 0.5.
For C5U C34A G44C C62U, the yeast fitness worked out at 0.723.
The result for G25C C27G C62U reads 0.597; that for C5A U19A C27U C55U, not above 0.5.
To A36G C61G A70C belongs 0.661.
On to U8C A15C C34U A37G A40U, for which the yeast fitness is not above 0.5.
To U16A G63A G67C belongs not above 0.5.
The result for U28A A43C A57C reads 0.608; that for G9C U47C, 0.632.
The result for A42G G44A reads 0.962.
On to C55U C61A, for which the yeast fitness stood at 0.524.
To C11G G18A A21C C49U belongs not above 0.5; to C30U A40U C49A G56A A57U, not above 0.5.
To C62U A65C belongs 0.914; to C46G G68C, 0.795; to A14U C55A C62U C66U, 0.553.
The result for C5G C31G G52C U54A C62G reads 0.5.
Turning to C11G C31U C33A C66U, the yeast fitness is not above 0.5.
The result for A15G C31A C55U reads not above 0.5; that for U2A G9C A14C C34U A65U, not above 0.5; that for A40C G63A, 0.815.
To C31A A40C belongs 0.775; to A14G A36G, 0.8; to G38C C62U U64C A70U, not above 0.5.
To A21U A40G belongs 0.633.
Consider G6A G12A C33G U54A U59A G67A, for which the yeast fitness was not above 0.5.
The result for C27A A37U C60U G63A reads 0.707; that for U32A G39A C49G, not above 0.5.
The result for G12A G51A A65G reads not above 0.5.
The result for U13A C46A A69C reads 0.722.
Consider U2G C4U G6C C22G G25C U32A G52A U59C C61A C62U, for which the yeast fitness was not above 0.5.
As for G10A A14G C46A A57G, the yeast fitness is not above 0.5.
On to A43U C46A G48C, for which the yeast fitness turned out to be 0.631.
To U2G C22U A57U belongs not above 0.5; to C29A A42G G63A, not above 0.5.
To U3A U16C C27G A36U G39C U53A A70G belongs not above 0.5.
In the case of G25A G67C, the yeast fitness was 0.992.
Take A14U G38A G58A: the yeast fitness was not above 0.5.
To U26G A36C C66A belongs not above 0.5; to C24G C31G G51A, not above 0.5; to C5U G67U, 0.735.
The result for C22U C61A reads 0.612.
For G50C A65C, the yeast fitness was 0.602.
To C22G C31A A45U belongs 0.621.
Turning to A37U U47A C62U, the yeast fitness came to 0.531.
To C34G A37C C60A belongs not above 0.5.
As to C5U U19A, the yeast fitness was determined as 0.906.
The result for A20C A40U G48A C61A G68A reads not above 0.5; that for U2G C4U U13A G41A A45C C49A U54G C55G, not above 0.5.
Regarding C30A C34A C49U, the yeast fitness was not above 0.5.
For G6C G51C A65C, the yeast fitness is 0.579.
The result for A21C C27A C49G A69C reads not above 0.5; that for U28C C30A C49U, not above 0.5; that for C27U C31U, 1.07.
To C31A A36C G44A A57U C66A belongs not above 0.5; to C5A C34U C61G, not above 0.5.
To C11A A20G G39A G51A U53A G63C belongs 0.545; to G10C C55A A65C G68A, not above 0.5; to C11U A20U C24U C29A C49U A70G, not above 0.5.
Turning to U53C G58A, the yeast fitness was determined as 1.02.
To G9A C24U U53A C66U belongs 0.529; to C30U C34U G51C C55U, not above 0.5; to G23A C62A, 0.516.
In the case of U13A A70U, the yeast fitness stood at 1.04.
U28G C34A: the yeast fitness came out at 0.568.
The result for G6C A14G U35G G51A reads not above 0.5.
The result for C11U G39C G58A A70U reads not above 0.5; that for A14C A15U U16A G44A A57U, not above 0.5.
To C5A C33U C61U belongs not above 0.5; to U7C C29G C49U U64A G68A, not above 0.5; to C27A A36C A40G C62A, not above 0.5.
As to G6C A37G G68C, the yeast fitness amounted to 0.536.
To C30A A37C C60A G67C belongs not above 0.5; to C27U G41C U64C A70C, 0.675.
To C27A C61G belongs 0.665; to C24U C27A C30U, 0.597.
Turning to A21U A40C G56A, the yeast fitness is not above 0.5.
Consider U8C C29U A43G C66U, for which the yeast fitness was not above 0.5.
The result for A43C A57G reads 0.744.
On to U2C G10C C31U A43G, for which the yeast fitness came out at 0.525.
The result for G41C C55A C66U A69C reads not above 0.5.
Take C4G C5U U16A C34A G68C: the yeast fitness is 0.508.
To U19C A21U C31U A42G A43U belongs 0.929; to C5U C27U C61G, not above 0.5.
To C22A U47C C55G belongs 0.536; to U7A A20C U28C G58C, 0.647.
Regarding G18C C22U C29A A42G, the yeast fitness is 0.541.
Consider G50C C66U, for which the yeast fitness came out at 0.596.
Regarding A15G C29A G39A C46U, the yeast fitness was not above 0.5.
To C33A A42G U54C C62U belongs 0.637; to G6A C49G, 0.904; to G10A A21G A65C, 0.545.
As for C5G G25C G44A A69C, the yeast fitness was not above 0.5.
Take U3C G6A C30U G39A A45G C46U C49G: the yeast fitness is not above 0.5.
To A20C G23U C60A belongs 0.676; to C4A A15U, 0.645; to G38A C55A, 0.71.
To A14C A20U A69U belongs 0.532; to C30U C55U, 0.687; to U8C U16C C33U A43U C49G G50C C61U C66U, not above 0.5.
The result for C5G U13A C31G G50A A65C reads 0.58; that for C5G C22U, 0.72.
In the case of C4G G18A C30U C60G, the yeast fitness was 0.515.
Take G12A A37G A43G U53A G58C C66G: the yeast fitness is not above 0.5.
G44C U59C: the yeast fitness came to 0.791.
The result for C11U C29G C31U A57U reads not above 0.5; that for A37C G44C G52C U59C C66U, 0.574; that for G18A U54A, 0.597.
With U7C C30G A40U A70U, the yeast fitness is not above 0.5.
On to U2A A36C, for which the yeast fitness amounted to 0.518.
U32C C34U U35C A45G U54A: the yeast fitness was not above 0.5.
The result for A15U G17C A37U reads not above 0.5; that for C4G U19A G44C, 0.535; that for G6C A15U G23C C31G G41C G48C G67C, not above 0.5.
Take C5G A37U G67A: the yeast fitness was not above 0.5.
